# Results published in ChEMBL document CHEMBL5058577, “EUbOPEN Chemogenomics Library 2 (Multiplex)” (2022).
# Test system: U2OS
# Test: Multiplex assay against U2OS
# Type: toxicity, cell-based
# Conditions: human
# Method in brief: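 With compound added, live cells were imaged on a CQ1 microscope at 37°C and 5% CO2; staining with Hoechst33342, BioTracker Green Microtubule Cytoskeleton Dye, MitoTracker Red and Annexin V Alexa Fluor 680 had been done at seeding. The CellPathfinder machine-learning gating scheme split cells into Hoechst high-intensity objects or normal cells, normal cells into healthy, pyknosed or fragmented nuclei, and pyknosed cells into mitotic or apoptotic. The tubulin, mitochondrial-mass and membrane-permeability phenotypes are per cents of healthy-nucleus cells.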
# [1] = 12 h, 1 µM, compound concentration 1 uM, replicate 1
# [2] = 12 h, 1 µM, compound concentration 1 uM, replicate 2
# [3] = 12 h, 10 µM, compound concentration 10 uM, replicate 1
# [4] = 12 h, 10 µM, compound concentration 10 uM, replicate 2
# [5] = 24 h, 1 µM, compound concentration 1 uM, replicate 1
# [6] = 24 h, 1 µM, compound concentration 1 uM, replicate 2
# [7] = 24 h, 10 µM, compound concentration 10 uM, replicate 1
# [8] = 24 h, 10 µM, compound concentration 10 uM, replicate 2
# [9] = 48 h, 1 µM, compound concentration 1 uM, replicate 1
# [10] = 48 h, 1 µM, compound concentration 1 uM, replicate 2
# [11] = 48 h, 10 µM, compound concentration 10 uM, replicate 1
# [12] = 48 h, 10 µM, compound concentration 10 uM, replicate 2
compound,measurement,setting,value
CN1CCN2c3ncccc3Cc3ccccc3C2C1 (stereo not drawn) [MIRTAZAPINE],Population Apoptotic (%),[1],82%
same,Population Fragmented Nuclei (%),[1],21%
same,Population Healthy Nuclei (%),[1],67%
same,Population Hoechst High Intensity Objects (%),[1],1%
same,Population Membrane Permeable-Phenotype (%),[1],3%
same,Population Mitochondria Different-Phenotype (%),[1],1%
same,Population Mitotic Cells (%),[1],17%
same,Population Normal (%),[1],99%
same,Population Pyknosed Nuclei (%),[1],11%
same,Population Tubulin-Different-Phenotype (%),[1],2%
same,Total Cell Count,[1],301
same,Population Apoptotic (%),[2],100%
same,Population Healthy Nuclei (%),[2],72%
same,Population Membrane Permeable-Phenotype (%),[2],5%
same,Population Mitochondria Different-Phenotype (%),[2],6%
same,Population Mitotic Cells (%),[2],0%
same,Population Normal (%),[2],98%
same,Population Pyknosed Nuclei (%),[2],6%
same,Population Tubulin-Different-Phenotype (%),[2],3%
same,Total Cell Count,[2],81
same,Population Apoptotic (%),[3],73%
same,Population Fragmented Nuclei (%),[3],19%
same,Population Healthy Nuclei (%),[3],71%
same,Population Hoechst High Intensity Objects (%),[3],3%
same,Population Membrane Permeable-Phenotype (%),[3],6%
same,Population Mitochondria Different-Phenotype (%),[3],5%
same,Population Mitotic Cells (%),[3],26%
same,Population Normal (%),[3],96%
same,Population Pyknosed Nuclei (%),[3],8%
same,Population Tubulin-Different-Phenotype (%),[3],6%
same,Total Cell Count,[3],266
same,Population Apoptotic (%),[4],66%
same,Population Fragmented Nuclei (%),[4],13%
same,Population Healthy Nuclei (%),[4],82%
same,Population Membrane Permeable-Phenotype (%),[4],3%
same,Population Mitochondria Different-Phenotype (%),[4],4%
same,Population Mitotic Cells (%),[4],33%
same,Population Pyknosed Nuclei (%),[4],3%
same,Population Tubulin-Different-Phenotype (%),[4],0%
same,Total Cell Count,[4],83
same,Population Apoptotic (%),[5],85%
same,Population Fragmented Nuclei (%),[5],15%
same,Population Healthy Nuclei (%),[5],76%
same,Population Hoechst High Intensity Objects (%),[5],2%
same,Population Membrane Permeable-Phenotype (%),[5],5%
same,Population Mitochondria Different-Phenotype (%),[5],3%
same,Population Mitotic Cells (%),[5],14%
same,Population Normal (%),[5],97%
same,Population Pyknosed Nuclei (%),[5],8%
same,Population Tubulin-Different-Phenotype (%),[5],2%
same,Total Cell Count,[5],340
same,Population Apoptotic (%),[6],100%
same,Population Fragmented Nuclei (%),[6],26%
same,Population Healthy Nuclei (%),[6],63%
same,Population Hoechst High Intensity Objects (%),[6],3%
same,Population Membrane Permeable-Phenotype (%),[6],3%
same,Population Mitotic Cells (%),[6],0%
same,Population Normal (%),[6],96%
same,Population Pyknosed Nuclei (%),[6],10%
same,Population Tubulin-Different-Phenotype (%),[6],4%
same,Total Cell Count,[6],99
same,Population Apoptotic (%),[7],89%
same,Population Fragmented Nuclei (%),[7],18%
same,Population Healthy Nuclei (%),[7],71%
same,Population Hoechst High Intensity Objects (%),[7],2%
same,Population Membrane Permeable-Phenotype (%),[7],4%
same,Population Mitochondria Different-Phenotype (%),[7],2%
same,Population Mitotic Cells (%),[7],10%
same,Population Normal (%),[7],97%
same,Population Pyknosed Nuclei (%),[7],9%
same,Population Tubulin-Different-Phenotype (%),[7],0%
same,Total Cell Count,[7],314
same,Population Apoptotic (%),[8],83%
same,Population Fragmented Nuclei (%),[8],9%
same,Population Healthy Nuclei (%),[8],85%
same,Population Hoechst High Intensity Objects (%),[8],0%
same,Population Membrane Permeable-Phenotype (%),[8],5%
same,Population Mitotic Cells (%),[8],16%
same,Population Normal (%),[8],99%
same,Population Pyknosed Nuclei (%),[8],5%
same,Population Tubulin-Different-Phenotype (%),[8],5%
same,Total Cell Count,[8],108
same,Population Apoptotic (%),[9],83%
same,Population Fragmented Nuclei (%),[9],12%
same,Population Healthy Nuclei (%),[9],76%
same,Population Hoechst High Intensity Objects (%),[9],2%
same,Population Membrane Permeable-Phenotype (%),[9],4%
same,Population Mitochondria Different-Phenotype (%),[9],2%
same,Population Mitotic Cells (%),[9],16%
same,Population Normal (%),[9],97%
same,Population Pyknosed Nuclei (%),[9],10%
same,Population Tubulin-Different-Phenotype (%),[9],3%
same,Total Cell Count,[9],479
same,Population Apoptotic (%),[10],92%
same,Population Fragmented Nuclei (%),[10],20%
same,Population Healthy Nuclei (%),[10],68%
same,Population Hoechst High Intensity Objects (%),[10],4%
same,Population Membrane Permeable-Phenotype (%),[10],8%
same,Population Mitochondria Different-Phenotype (%),[10],4%
same,Population Mitotic Cells (%),[10],7%
same,Population Normal (%),[10],95%
same,Population Pyknosed Nuclei (%),[10],11%
same,Population Tubulin-Different-Phenotype (%),[10],1%
same,Total Cell Count,[10],132
same,Population Apoptotic (%),[11],95%
same,Population Fragmented Nuclei (%),[11],15%
same,Population Healthy Nuclei (%),[11],75%
same,Population Hoechst High Intensity Objects (%),[11],2%
same,Population Membrane Permeable-Phenotype (%),[11],7%
same,Population Mitochondria Different-Phenotype (%),[11],4%
same,Population Mitotic Cells (%),[11],5%
same,Population Normal (%),[11],97%
same,Population Pyknosed Nuclei (%),[11],9%
same,Population Tubulin-Different-Phenotype (%),[11],5%
same,Total Cell Count,[11],435
same,Population Apoptotic (%),[12],100%
same,Population Fragmented Nuclei (%),[12],12%
same,Population Healthy Nuclei (%),[12],78%
same,Population Membrane Permeable-Phenotype (%),[12],3%
same,Population Mitochondria Different-Phenotype (%),[12],3%
same,Population Mitotic Cells (%),[12],0%
same,Population Tubulin-Different-Phenotype (%),[12],3%
same,Total Cell Count,[12],170
